PMC5361402 (Diabetes, 2014)

Tests used:
[1] = cited from earlier work
[2] = test system: patients with type 1 and type 2 diabetes; settings: phase II, patients previously treated with other basal insulins; cited from earlier work
[3] = cited from earlier work; remark: listed apart in the source
[4] = Plasma insulin / serum LY concentrations and organ extraction during the clamp; type: in vivo, dog
[5] = test system: conscious dogs; assay: Euglycemic clamp with tracer and hepatic balance measurements in conscious dogs; type: in vivo, dog; settings: control group (regular human insulin 0.11 nmol/kg/h iv, n=6)
Procedure, shortened: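 Conscious dogs had 30 min of basal sampling (90–120 min), then a 5-h euglycemic clamp (120–420 min). Somatostatin and regular human insulin (no priming dose) were given by peripheral vein, glucagon intraportally at basal 0.5 ng ⋅ kg−1 ⋅ min−1, and glucose infused to hold euglycemia. [3H]glucose tracer; Ra from Mari circulatory model; hepatic organ-balance calculations; triglycerides assayed spectrophotometrically; n = 6.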

[6] = regular insulin 0.11 nmol/kg/h iv during the clamp, dog

For insulin degludec, the “T1/2 relative to that of glargine” value [1] is given as “approximately two times”.
In the case of insulin glargine, the Body weight change [2] is given as “modest weight gain”.
In the case of “insulin: endogenously secreted insulin to which the liver is exposed”, the “Hepatic extraction of the insulin to which the liver is exposed” value [3] is given as 50–60%.
In the case of “regular insulin: regular human insulin infused via peripheral vein in the control group”, the “Portal vein insulin concentration during the clamp” value ([4]; control group (regular human insulin 0.11 nmol/kg/h iv, n=6)) is reported as ~ 50 % of basal, the Fractional hepatic extraction [4, 6] is reported as 50 ± 3% and the Fractional renal extraction [4, 6] is reported as 61 ± 3%. The “Change from baseline in net hepatic glucose balance by 420 min” value [5] was 10.3 ± 1.4 µmol ⋅ kg^-1 ⋅ min^−1, the “Fall of arterial plasma triglyceride concentration below baseline by 420 min” value [5] was ~ 40% and the “Increase in non-HGU over the basal rate in the final hour” value [5] was 11.1 ± 4.5 µmol ⋅ kg^−1 ⋅ min^−1. For the same substance, the “Time to NEFA nadir after the start of the clamp period” value [5] was at most 90 min, the “Nadir of NEFA concentrations” value ([5]; arterial plasma) was 271 ± 57 µmol/L and the “Fall from basal in endogenous glucose Ra by the final hour” value ([5]; tracer-determined) was 8.9 ± 1.9 µmol ⋅ kg^−1 ⋅ min^−1.
